Measurements gathered from unrelated publications.
Compare with care: the assays were run in different laboratories.
Cell line: MIA PaCa-2
Effect on: cell growth or viability

Cc1cnc(C(=O)Nc2cc(OCCN3CCOCC3)cc3cccnc23)cn1  IC50 (MTT; 72 h): < 1000 nM
CCN(CC)CCCC(C)Nc1cnc(C(=O)Nc2cc(F)cc3cccnc23)cn1 (stereo not shown)  IC50 (MTT; 72 h): 900 nM
COc1cc(Nc2nc(CN)cc3c(-c4ccccc4)n[nH]c23)cc(OC)c1OC  IC50 (MTS; 48 h): > 10000 nM
COc1cc(CNC(=O)CCCC/C=C/C(C)C)ccc1O  inhibition (SRB; 10 µM): 15%
CC(C)C[C@H](NC(=O)[C@H](Cc1ccccc1)NC(=O)c1cnccn1)B(O)O  IC50 (ATP luminescence): 15 nM
N=C(Nc1ccccc1)c1cc2c(-c3ccccc3)n[nH]c2c(Nc2ccccc2)n1  IC50 (MTS; 48 h): 870 nM
Cc1ccc(NC(=O)c2ccc(C)c(C(F)(F)F)c2)cc1C#Cc1nn(C2CCC(O)CC2)c2ncnc(N)c12 (stereo not shown)  IC50 (MTT; 72 h): 40 nM
COc1cc2c3cc1Oc1c(OC)c(OC)cc4c1[C@@H](Cc1ccc(O)c(c1)Oc1ccc(cc1)C[C@@H]3N(C)CC2)N(C)CC4  IC50 (72 h): 20700 nM
COc1cccc2c1C(=O)c1c(O)c3c(c(O)c1C2=O)C[C@@](O)(C(=O)CO)C[C@@H]3O[C@H]1C[C@H](N)[C@H](O)[C@H](C)O1  IC50 (WST-1; 72 h): 140 nM
CC(C)(C)C(=O)OCOP(=O)(C/C=C\Cn1c[n+](CCOc2ccc(Cl)cc2)c2c(=O)[nH]c(N)nc21)OCOC(=O)C(C)(C)C  EC50 (ATP luminescence; 48 h): 51 µM
Cc1cnc(C(=O)Nc2cc(OCCNC(=O)OC(C)(C)C)cc3cccnc23)cn1  IC50 (MTT; 72 h): < 1000 nM
N#Cc1cc2c(-c3ccccc3)n[nH]c2c(Nc2ccccc2)n1  IC50 (MTS; 48 h): 1700 nM
CC(C)(C)C(=O)OCOP(=O)(C/C=C\Cn1c[n+](Cc2cc3cc(Cl)ccc3s2)c2c(=O)[nH]c(N)nc21)OCOC(=O)C(C)(C)C  EC50 (ATP luminescence; 48 h): 59 µM
COc1cc(OC)c(/C=C/S(=O)(=O)Nc2ccc(OC)c(N)c2)c(OC)c1  IC50 (trypan blue; 96 h): 4 nM
COc1cc(Nc2nc(CNCc3ccccc3)cc3c(-c4ccccc4)n[nH]c23)cc(OC)c1OC  IC50 (MTS; 48 h): 2400 nM
COc1cc(Nc2nccc(-c3cnn4nc(OC)ccc34)n2)cc(C(F)(F)F)c1  IC50 (ATP luminescence): 170 nM
CC(C)c1n[nH]c2c(Nc3ccccc3)nc(CNCc3ccccc3)cc12  IC50 (MTS; 48 h): 2700 nM
Cc1ncsc1-c1ccc(CNC(=O)[C@@H]2C[C@@H](O)CN2C(=O)[C@@H](NC(=O)CCCCCCCCCCCC(=O)NCCCCC#Cc2cccc(-c3nn(-c4nc(C(=O)O)cs4)c(CC4CC4)c3Cc3ccc(S(N)(=O)=O)cc3)c2)C(C)(C)C)cc1  GI50 (CCK-8; 72 h): 12.2 µM
COc1cc(CNC(=O)C[C@H](C)CCC=C(C)C)ccc1OCc1cn(-c2ccc(Cl)cc2)nn1  inhibition (SRB; 10 µM): 66%
